According to ChEMBL document CHEMBL2169744, “Discovery and optimization of potent and selective imidazopyridine and imidazopyridazine mTOR inhibitors” (Bioorg Med Chem Lett, 2012):
In brackets after ≈: the same amount, converted by molar mass.

What was measured:
[1] = biological target: Serine/threonine-protein kinase mTOR (Homo sapiens, UniProt P42345); assay: Inhibition of mTOR by LanthaScreen assay
Rattus norvegicus [2] = species on record: Rattus norvegicus; assay: Unbound clearance in rat; assay type: ADME, organism-based; conditions: in vivo
[3] = Inhibition of mTORC1-mediated 4EBP1-phosphorylation in human U87 cells; assay type: cell-based, U-87MG ATCC
[4] = Oral bioavailability in rat at 5 mg/kg; assay type: ADME, organism-based; conditions: in vivo
Procedure, shortened: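 Rat oral PK at 5.0 mpk in 1% Tween 80, 2% HPMC, 97% H2O, pH 2.2 (methanesulfonic acid).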

[5] = Volume of distribution at steady state in rat at 0.5 mg/kg, iv; assay type: ADME, organism-based; design: dose 0.5 mg/kg, route intravenous; conditions: in vivo, read-out: Vdss
[6] = Plasma protein binding in rat at 5 mg/kg, po; assay type: ADME, organism-based; design: dose 5 mg/kg, route oral; conditions: read-out: PPB (converted)
[7] = Half life in rat at 0.5 mg/kg, iv; assay type: ADME, organism-based; design: dose 0.5 mg/kg, route intravenous; conditions: in vivo
[8] = biological target: Phosphatidylinositol 4,5-bisphosphate 3-kinase catalytic subunit alpha isoform (Homo sapiens, UniProt P42336); assay: Inhibition of PI3Kalpha by AlphaScreen assay
[9] = (§1) Clearance in rat at 0.5 mg/kg, iv; assay type: ADME, organism-based; design: dose 0.5 mg/kg, route intravenous; conditions: in vivo
[10] = (§2) AUC in rat at 0.5 mg/kg, iv; assay type: ADME, organism-based, Plasma; design: dose 0.5 mg/kg, route intravenous; conditions: plasma
[11] = Solubility of the compound in simulated intestinal fluid; assay type: physicochemical
[12] = Oral bioavailability in rat at 2 mg/kg; assay type: ADME, organism-based; conditions: in vivo
[13] = Clearance in rat at 0.3 mg/kg, iv; assay type: ADME, organism-based; design: dose 0.3 mg/kg, route intravenous; conditions: in vivo
Procedure, shortened: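 Rat IV pharmacokinetics at 0.3 mpk, formulation 100% DMSO.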

[14] = Clearance in rat at 1 mg/kg, iv; assay type: ADME, organism-based; design: dose 1 mg/kg, route intravenous; conditions: in vivo
[15] = Inhibition of mTORC2-mediated AKT Ser473-phosphorylation in human U87 cells; assay type: cell-based, U-87MG ATCC; conditions: U-87 MG
Procedure, shortened: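 Cell assay in U87 cells measuring pAKT (S473), n ≥ 2.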

[16] = Oral bioavailability in rat at 4 mg/kg; assay type: ADME, organism-based; conditions: in vivo
[17] = Apparent permeability from basal to apical side of pig LLC-PK1 cells; assay type: ADME, cell-based, Sus scrofa
[18] = Solubility of the compound in phosphate buffered saline; assay type: physicochemical
[19] = Oral bioavailability in rat at 1 mg/kg; assay type: ADME, organism-based; conditions: in vivo
[20] = Apparent permeability from apical to basal side of pig LLC-PK1 cells; assay type: ADME, cell-based, Sus scrofa
[21] = Inhibition of mTORC1-mediated pS6 Ser240/244-phosphorylation in human U87MG cells; assay type: cell-based, U-87MG ATCC; conditions: U-87 MG
Procedure, shortened: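 Cell assay in U87MG cells measuring phosphorylation of the mTOR substrate S6 (S240/244), n ≥ 2.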

[22] = Efflux ratio of apparent permeability from basal to apical to apical to basal side of pig LLC-PK1 cells; assay type: ADME, cell-based, Sus scrofa
[23] = Solubility of the compound in 0.01 N HCl; assay type: physicochemical; conditions: buffer
Rattus norvegicus [24] = assay: as §1; assay type: ADME, organism-based; design: dose 0.5 mg/kg, route intravenous; conditions: in vivo
Rattus norvegicus [25] = assay: as §2; assay type: ADME, organism-based, Plasma; design: dose 0.5 mg/kg, route intravenous; conditions: in vivo
[26] = Homo sapiens, U-87 MG, read-out: IC50

Phosphatidylinositol 4,5-bisphosphate 3-kinase catalytic subunit alpha isoform, sequence (P42336 whole entry, canonical isoform): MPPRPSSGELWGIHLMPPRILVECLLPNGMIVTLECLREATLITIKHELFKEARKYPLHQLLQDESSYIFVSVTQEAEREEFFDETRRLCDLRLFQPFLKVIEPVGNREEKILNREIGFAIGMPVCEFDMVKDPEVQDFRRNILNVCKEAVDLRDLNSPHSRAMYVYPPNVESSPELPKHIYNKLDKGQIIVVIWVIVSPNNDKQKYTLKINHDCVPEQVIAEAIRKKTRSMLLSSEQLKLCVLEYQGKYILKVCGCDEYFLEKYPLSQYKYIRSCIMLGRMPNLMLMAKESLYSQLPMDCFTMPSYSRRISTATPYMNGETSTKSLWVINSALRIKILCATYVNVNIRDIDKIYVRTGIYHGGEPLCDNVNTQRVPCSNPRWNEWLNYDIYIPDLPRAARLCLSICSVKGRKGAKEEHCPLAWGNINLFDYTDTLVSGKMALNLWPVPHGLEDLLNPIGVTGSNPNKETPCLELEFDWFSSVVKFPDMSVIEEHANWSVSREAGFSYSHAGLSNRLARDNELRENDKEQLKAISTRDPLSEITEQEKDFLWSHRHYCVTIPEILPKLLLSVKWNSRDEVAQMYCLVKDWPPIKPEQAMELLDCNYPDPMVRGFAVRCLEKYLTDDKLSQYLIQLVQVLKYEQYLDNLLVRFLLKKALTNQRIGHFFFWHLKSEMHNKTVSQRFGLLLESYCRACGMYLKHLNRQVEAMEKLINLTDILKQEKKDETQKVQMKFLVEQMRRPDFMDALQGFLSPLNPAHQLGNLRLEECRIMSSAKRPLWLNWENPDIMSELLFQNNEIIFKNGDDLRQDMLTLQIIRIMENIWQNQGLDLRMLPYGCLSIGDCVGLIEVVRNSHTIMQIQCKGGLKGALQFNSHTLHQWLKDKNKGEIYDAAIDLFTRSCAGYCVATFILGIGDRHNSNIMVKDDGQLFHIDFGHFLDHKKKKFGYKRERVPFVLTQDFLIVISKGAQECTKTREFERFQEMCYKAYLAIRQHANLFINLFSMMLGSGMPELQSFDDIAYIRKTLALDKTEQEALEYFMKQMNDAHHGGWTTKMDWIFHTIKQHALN

Row | SMILES | IC50 [1] [nM] | IC50 [3, 26] [nM] | Vd [5] [L/kg] | half-life [7] [min] | IC50 [8] [nM] | clearance [9] [mL/min/kg] | solubility [11] [µg/mL] | clearance [14] [mL/min/kg] | IC50 [15] [nM] | further results
1 | CC(=O)Nc1cc(-c2c(Nc3ccn(C)n3)nc3ccccn23)nc(C)n1 | 67 | 940 | 0.6 | 39.6 | 4580 | 10 |  |  |  | CL free (Rattus norvegicus [2]): 10.8 L/h/kg; bioavailability [4]: 4%; fraction unbound [6]: 0.056; AUC [10]: 2.3 µM·h
2 | Cc1nc(N)cc(-c2c(Nc3cc[nH]n3)nc3ccccn23)n1 | 65 | 507 | 1.2 | 15 | 5840 |  | 162 (≈ 529 µM) |  |  | CL free (Rattus norvegicus [2]): 30.9 L/h/kg; bioavailability [12]: 2%; clearance [13]: 68.3 mL/min/kg
3 | Cc1nc(N)nc(-c2c(Nc3ccn[nH]3)nc3ccc(-c4cncn4C)cn23)n1 | 5 | 276 |  |  | 463 |  |  | 33.3 | 23 | 
4 | Cc1cc(-c2ccc3nc(Nc4cc[nH]n4)c(-c4nc(C)nc(N)n4)n3c2)ccn1 | 4 | 222 |  |  | 239 |  |  | 33.3 | 23 | 
5 | Cc1nc(N)nc(-c2c(Nc3cc[nH]n3)nc3ccc(-c4ccncc4)cn23)n1 | 6 | 326 |  |  | 306 |  |  | 33.3 | 26 | 
6 | COc1cnnc(Nc2cc(-c3c(Nc4cc[nH]n4)nc4cccnn34)nc(C)n2)c1 | 3 | 85 | 9.1 | 70.8 | 54 | 103 | 175 (≈ 421 µM) |  |  | 
7 | Cc1nc(N)nc(-c2c(Nc3ccn[nH]3)nc3ccc(-c4cccc(F)c4)cn23)n1 | 27 | 912 |  |  | 654 |  |  | 33.3 | 73 | 
8 | Cc1nc(Nc2ccc(N3CCOCC3)nn2)cc(-c2c(Nc3ccn[nH]3)nc3cccnn23)n1 | 35 | 309 | 3.9 | 95.4 | 256 | 41.7 | 98 (≈ 208 µM) |  |  | bioavailability [16]: 7%
9 | CC(=O)Nc1cc(-c2c(Nc3ccn(C)n3)nc3ccc(-c4cnn(C(C)C)c4)cn23)nc(C)n1 | 16 | 694 | 2.1 | 258 | > 125000 | 8.33 |  |  |  | bioavailability [4]: 8%; fraction unbound [6]: 0.004; AUC [10]: 1.8 µM·h
10 | Cc1nc(Nc2cnccn2)cc(-c2c(Nc3ccn[nH]3)nc3cccnn23)n1 | 6 | 66 | 2.5 | 25.2 | 122 | 96.7 |  |  |  | 
11 | Cc1nc(N)nc(-c2c(Nc3ccn[nH]3)nc3ccc(-c4cncnc4C)cn23)n1 | 3 | 57 |  |  | 68 |  |  | 33.3 | 6 | 
12 | Cc1nc(Nc2cccnn2)cc(-c2c(Nc3ccn[nH]3)nc3cccnn23)n1 | 24 | 276 |  |  | 173 |  |  |  |  | 
13 | COc1ncccc1-c1ccc2nc(Nc3ccn[nH]3)c(-c3nc(C)nc(N)n3)n2c1 | 39 | 510 |  |  | 268 |  |  | 33.3 | 138 | 
14 | Cc1nc(N)nc(-c2c(Nc3cc[nH]n3)nc3ccc(-c4cncnc4)cn23)n1 | 2 | 93 |  |  | 85 |  |  | 33.3 | 5 | 
15 | CC(=O)Nc1cc(-c2c(Nc3cc[nH]n3)nc3cccnn23)nc(C)n1 | 3 | 45 | 6.3 | 49.2 | 47 | 43.3 | 200 (≈ 572 µM) |  |  | bioavailability [4]: 46%; fraction unbound [6]: 0.056; AUC [10]: 0.6 µM·h
16 | Cc1nc(N)nc(-c2c(Nc3cc[nH]n3)nc3ccc(-c4cccnc4)cn23)n1 | 3 | 101 |  |  | 119 |  |  | 33.3 | 12 | 
17 | Cc1cc(-c2ccc3nc(Nc4cc[nH]n4)c(-c4nc(C)nc(N)n4)n3c2)on1 | 3 | 72 |  |  | 177 |  |  | 33.3 | 7 | 
18 | Cc1nc(N)nc(-c2c(Nc3ccn(C)n3)nc3ccc(-c4cncnc4)cn23)n1 | 76 |  | 1 | 15.6 | 635 | 41.7 | 1 (≈ 2.5 µM) |  |  | IC50 ([3]; u-87mg atcc): Not Active
19 | Cc1nc(N)nc(-c2c(Nc3ccn[nH]3)nc3ccc(-c4cnn(C5CC5)c4)cn23)n1 | 2 | 58 |  |  | 144 |  |  | 33.3 | 8 | 
20 | Cc1nccc(-c2c(Nc3ccn[nH]3)nc3cccnn23)n1 | 141 | 2170 | 0.62 | 13.8 | 3020 | 31.7 | 14 (≈ 47.9 µM) |  |  | 
21 | CC(=O)Nc1cc(-c2c(Nc3ccn(C)n3)nc3cccnn23)nc(C)n1 | 55 | 1230 | 0.8 | 23.4 | 1660 | 18.3 |  |  |  | CL free (Rattus norvegicus [2]): 33.3 L/h/kg; bioavailability [4]: 34%; fraction unbound [6]: 0.033; AUC [10]: 1.3 µM·h
22 | Cc1nc(Nc2cccnc2)cc(-c2c(Nc3ccn[nH]3)nc3cccnn23)n1 | 147 | 6390 |  |  | 1140 |  | 1 (≈ 2.6 µM) |  |  | 

Now from value to compound, other results behind:

Row | IC50 [1] [nM] | IC50 [3, 26] [nM] | Vd [5] [L/kg] | half-life [7] [min] | IC50 [8] [nM] | clearance [9] [mL/min/kg] | solubility [11] [µg/mL] | clearance [14] [mL/min/kg] | IC50 [15] [nM] | SMILES | further results
23 | 13 | 210 | 2 | 51 | 763 | 38.3 | 150 (≈ 488 µM) |  |  | Cc1nc(N)cc(-c2c(Nc3cc[nH]n3)nc3cccnn23)n1 | CL free (Rattus norvegicus [2]): 26.1 L/h/kg; bioavailability [4]: 100%; fraction unbound [6]: 0.088; AUC [10]: 1 µM·h
24 | 9 | 60 | 1.2 | 31.2 | 112 | 38.3 |  |  |  | CC(=O)Nc1cc(-c2c(Nc3cc[nH]n3)nc3ccccn23)nc(C)n1 | AUC [10]: 0.6 µM·h
25 |  | 115 |  |  | 96 |  |  | 33.3 | 29 | CC(=O)Nc1cccc(-c2ccc3nc(Nc4cc[nH]n4)c(-c4nc(C)nc(N)n4)n3c2)c1 | 
26 | 21 | 652 |  |  | 393 |  |  | 33.3 | 54 | Cc1nc(N)nc(-c2c(Nc3cc[nH]n3)nc3ccc(-c4ccccc4C)cn23)n1 | 
27 | 63 | 706 | 1.3 | 15.6 | 1140 | 80 | 7 (≈ 21.8 µM) |  |  | CNc1cc(-c2c(Nc3cc[nH]n3)nc3cccnn23)nc(C)n1 | bioavailability [4]: 29%
28 | 2 | 49 |  |  | 73 |  |  | 33.3 | 13 | Cc1nc(N)nc(-c2c(Nc3cc[nH]n3)nc3ccc(-c4cnccc4C)cn23)n1 | 
29 | 20 | 347 | 4.1 | 42 | 3170 | 117 |  |  |  | CC(=O)Nc1cc(-c2c(Nc3ccn(C)n3)nc3ccc(-c4cnco4)cn23)nc(C)n1 | bioavailability [4]: 3%; AUC [10]: 0.2 µM·h
30 | 23 |  |  |  |  |  | 8.4 (≈ 27.3 µM) |  |  | Cc1nc(N)nc(-n2c(Nc3ccn[nH]3)nc3ccccc32)n1 | Papp B→A [17]: 35.4 ×10⁻⁶ cm/s; solubility [18]: 8.4 µg/mL (≈ 27.3 µM); bioavailability [19]: 6%; Papp A→B [20]: 20.3 ×10⁻⁶ cm/s; IC50 [21]: 166 nM; efflux ratio [22]: 1.7; solubility [23]: 3.7 µg/mL (≈ 12 µM)
31 | 3 | 41 |  |  | 120 |  |  | 33.3 | 10 | Cc1nc(N)nc(-c2c(Nc3cc[nH]n3)nc3ccc(-c4cccnc4C)cn23)n1 | 
32 | 36 | 146 | 3.2 | 21.6 | 105 | 100 | > 200 |  |  | Cc1nc(Nc2cnn(C3CCOC3)c2)cc(-c2c(Nc3ccn[nH]3)nc3cccnn23)n1 (stereo not drawn) | 
33 | 15 | 230 | 1.7 | 168 | 4290 |  |  |  |  | CC(=O)Nc1cc(-c2c(Nc3ccn(C)n3)nc3ccc(-c4cccnc4C)cn23)nc(C)n1 | bioavailability [4]: 38%; fraction unbound [6]: 0.025; CL (Rattus norvegicus [24]): 0.6 L/h/kg; AUC (Rattus norvegicus [25]): 7.6 µM·h
34 | 15 | 67 |  |  | 648 |  |  | 33.3 | 64 | Cc1nc(N)nc(-c2c(Nc3cc[nH]n3)nc3ccc(-c4ccccc4F)cn23)n1 | 
